Reference: ChEMBL document CHEMBL2384907, “Identification of substituted pyrimido[5,4-b]indoles as selective Toll-like receptor 4 ligands” (J Med Chem, 2013)
Activity calls are given as the source filed them. The calls are words filed in the database; no cut-off is given here.

Legend:
[1] = molecular target: T1, Toll-like receptor 4 (Mus musculus) (UniProt Q9QUK6); test: Activation of TLR4 in C57BL/6 mouse BMDC cells assessed as AUC of IL6 release after 18 hrs by ELISA relative to N-cyclohexyl-2-(4-oxo-3-phenyl-4,5-dihydro-3H-pyrimido[5,4-b]indol-2-ylthio)acetamide; format: cell-based
T1 sequence (whole entry): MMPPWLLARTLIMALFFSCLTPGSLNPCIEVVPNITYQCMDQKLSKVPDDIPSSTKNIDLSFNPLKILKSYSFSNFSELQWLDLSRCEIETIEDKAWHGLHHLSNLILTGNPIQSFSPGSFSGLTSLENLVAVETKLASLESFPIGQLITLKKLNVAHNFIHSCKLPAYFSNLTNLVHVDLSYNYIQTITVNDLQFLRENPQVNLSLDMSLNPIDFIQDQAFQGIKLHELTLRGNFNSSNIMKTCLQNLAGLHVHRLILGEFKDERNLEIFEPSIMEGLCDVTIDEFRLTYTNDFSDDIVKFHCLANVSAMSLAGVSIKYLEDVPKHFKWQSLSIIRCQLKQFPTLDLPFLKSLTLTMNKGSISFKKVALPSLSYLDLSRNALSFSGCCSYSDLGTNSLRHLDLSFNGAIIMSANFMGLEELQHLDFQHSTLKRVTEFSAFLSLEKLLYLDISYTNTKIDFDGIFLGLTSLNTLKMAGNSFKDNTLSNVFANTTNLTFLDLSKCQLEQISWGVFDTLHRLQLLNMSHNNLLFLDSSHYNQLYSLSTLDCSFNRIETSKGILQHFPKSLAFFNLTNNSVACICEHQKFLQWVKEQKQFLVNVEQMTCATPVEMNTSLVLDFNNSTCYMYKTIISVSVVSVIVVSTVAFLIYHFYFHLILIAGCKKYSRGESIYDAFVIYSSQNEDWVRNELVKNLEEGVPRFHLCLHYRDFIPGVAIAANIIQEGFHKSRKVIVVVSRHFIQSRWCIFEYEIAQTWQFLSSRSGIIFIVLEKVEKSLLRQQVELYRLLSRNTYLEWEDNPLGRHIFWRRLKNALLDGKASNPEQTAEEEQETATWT
How it was run: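 C57BL/6 bone marrow DC, 10^5 cells/well in RPMI-10% FCS, 18 h at 37 °C with titrated doses 312 nM–10 μM; supernatant IL-6 by ELISA. Each curve converted to percent activity (background subtracted, plate-adjusted), AUC by trapezoid method, normalized to reference hit set at 100 per experiment. LPS 10 ng/mL positive control; 0.5% DMSO vehicle.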

[2] = molecular target: T2, Toll-like receptor 9 (Homo sapiens) (UniProt Q9NR96); test: Activation of human TLR9 transfected in HEK293 cells at 10 uM after 20 to 24 hrs by SEAP assay; format: cell-based
T2 sequence (whole entry): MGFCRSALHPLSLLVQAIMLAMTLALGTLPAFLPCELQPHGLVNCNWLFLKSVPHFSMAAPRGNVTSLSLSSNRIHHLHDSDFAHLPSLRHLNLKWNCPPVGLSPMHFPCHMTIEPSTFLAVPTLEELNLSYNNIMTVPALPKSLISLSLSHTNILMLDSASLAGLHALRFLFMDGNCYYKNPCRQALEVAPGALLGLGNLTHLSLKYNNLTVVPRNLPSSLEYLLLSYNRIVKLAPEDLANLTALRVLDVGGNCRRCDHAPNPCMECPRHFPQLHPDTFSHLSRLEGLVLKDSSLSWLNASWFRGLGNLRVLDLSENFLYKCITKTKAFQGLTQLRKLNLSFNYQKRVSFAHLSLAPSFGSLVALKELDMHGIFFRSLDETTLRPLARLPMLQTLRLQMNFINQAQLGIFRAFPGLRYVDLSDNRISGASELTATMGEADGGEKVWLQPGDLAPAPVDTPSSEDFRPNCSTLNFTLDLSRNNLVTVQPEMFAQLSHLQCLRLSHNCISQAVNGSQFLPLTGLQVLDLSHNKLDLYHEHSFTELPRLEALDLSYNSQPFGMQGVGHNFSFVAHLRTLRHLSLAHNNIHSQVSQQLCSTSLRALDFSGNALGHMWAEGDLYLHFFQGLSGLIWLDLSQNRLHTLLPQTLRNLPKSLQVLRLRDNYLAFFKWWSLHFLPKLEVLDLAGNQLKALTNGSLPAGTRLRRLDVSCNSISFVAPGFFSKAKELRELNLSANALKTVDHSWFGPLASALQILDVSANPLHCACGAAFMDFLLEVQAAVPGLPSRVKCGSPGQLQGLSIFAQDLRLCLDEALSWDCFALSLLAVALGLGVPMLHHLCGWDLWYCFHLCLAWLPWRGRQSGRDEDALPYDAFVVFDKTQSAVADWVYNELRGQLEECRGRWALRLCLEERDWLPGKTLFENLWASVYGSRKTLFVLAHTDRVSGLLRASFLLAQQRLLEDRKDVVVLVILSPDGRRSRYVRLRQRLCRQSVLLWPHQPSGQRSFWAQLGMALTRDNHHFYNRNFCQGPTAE

[3] = molecular target: T1, Toll-like receptor 4 (Mus musculus); test: Activation of TLR4 in C57BL/6 mouse BMDC cells assessed as AUC of IP10 release at 5 uM after 18 hrs by ELISA relative to N-cyclohexyl-2-(4-oxo-3-phenyl-4,5-dihydro-3H-pyrimido[5,4-b]indol-2-ylthio)acetamide; format: cell-based
[4] = molecular target: Toll-like receptor 2 (Homo sapiens) (UniProt O60603); test: Activation of human TLR2 transfected in HEK293 cells at 10 uM after 20 to 24 hrs by SEAP assay; format: cell-based
Toll-like receptor 2 (Homo sapiens), sequence (O60603 whole entry): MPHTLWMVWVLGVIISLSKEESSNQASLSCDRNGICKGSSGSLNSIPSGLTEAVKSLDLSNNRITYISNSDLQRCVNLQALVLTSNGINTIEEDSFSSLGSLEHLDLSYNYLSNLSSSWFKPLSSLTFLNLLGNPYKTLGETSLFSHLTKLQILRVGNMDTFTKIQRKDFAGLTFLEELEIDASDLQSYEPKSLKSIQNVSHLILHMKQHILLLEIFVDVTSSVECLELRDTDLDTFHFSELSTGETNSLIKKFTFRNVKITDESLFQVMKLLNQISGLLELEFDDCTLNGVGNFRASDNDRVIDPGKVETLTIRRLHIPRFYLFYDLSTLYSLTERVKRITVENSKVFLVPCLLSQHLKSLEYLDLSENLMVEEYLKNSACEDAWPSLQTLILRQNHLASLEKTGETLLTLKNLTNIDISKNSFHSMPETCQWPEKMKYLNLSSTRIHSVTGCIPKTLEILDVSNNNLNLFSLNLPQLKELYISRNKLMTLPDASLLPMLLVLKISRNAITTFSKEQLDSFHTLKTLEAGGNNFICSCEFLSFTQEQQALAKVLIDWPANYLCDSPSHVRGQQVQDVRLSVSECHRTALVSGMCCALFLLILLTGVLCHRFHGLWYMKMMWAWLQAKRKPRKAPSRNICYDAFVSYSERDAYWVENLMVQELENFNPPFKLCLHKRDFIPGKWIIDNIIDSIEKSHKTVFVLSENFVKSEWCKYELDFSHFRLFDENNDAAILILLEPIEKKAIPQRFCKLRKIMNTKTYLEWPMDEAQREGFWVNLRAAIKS

[5] = molecular target: Toll-like receptor 4/MD-2/CD14 (Mus musculus) (UniProt Q9QUK6+Q9JHF9+P10810); test: Activation of mouse TLR4/MD-2/CD14 complex in HEK293 cells assessed as NFkappaB activation by SEAP assay in presence of LPS-RS
[6] = molecular target: Toll-like receptor 4 (Homo sapiens) (UniProt O00206); test: Activation of TLR4 in human PBMC cells assessed as AUC of IL8 release at 10 uM after 18 hrs by ELISA relative to N-cyclohexyl-2-(4-oxo-3-phenyl-4,5-dihydro-3H-pyrimido[5,4-b]indol-2-ylthio)acetamide; format: cell-based
Toll-like receptor 4 (Homo sapiens), sequence (O00206 whole entry): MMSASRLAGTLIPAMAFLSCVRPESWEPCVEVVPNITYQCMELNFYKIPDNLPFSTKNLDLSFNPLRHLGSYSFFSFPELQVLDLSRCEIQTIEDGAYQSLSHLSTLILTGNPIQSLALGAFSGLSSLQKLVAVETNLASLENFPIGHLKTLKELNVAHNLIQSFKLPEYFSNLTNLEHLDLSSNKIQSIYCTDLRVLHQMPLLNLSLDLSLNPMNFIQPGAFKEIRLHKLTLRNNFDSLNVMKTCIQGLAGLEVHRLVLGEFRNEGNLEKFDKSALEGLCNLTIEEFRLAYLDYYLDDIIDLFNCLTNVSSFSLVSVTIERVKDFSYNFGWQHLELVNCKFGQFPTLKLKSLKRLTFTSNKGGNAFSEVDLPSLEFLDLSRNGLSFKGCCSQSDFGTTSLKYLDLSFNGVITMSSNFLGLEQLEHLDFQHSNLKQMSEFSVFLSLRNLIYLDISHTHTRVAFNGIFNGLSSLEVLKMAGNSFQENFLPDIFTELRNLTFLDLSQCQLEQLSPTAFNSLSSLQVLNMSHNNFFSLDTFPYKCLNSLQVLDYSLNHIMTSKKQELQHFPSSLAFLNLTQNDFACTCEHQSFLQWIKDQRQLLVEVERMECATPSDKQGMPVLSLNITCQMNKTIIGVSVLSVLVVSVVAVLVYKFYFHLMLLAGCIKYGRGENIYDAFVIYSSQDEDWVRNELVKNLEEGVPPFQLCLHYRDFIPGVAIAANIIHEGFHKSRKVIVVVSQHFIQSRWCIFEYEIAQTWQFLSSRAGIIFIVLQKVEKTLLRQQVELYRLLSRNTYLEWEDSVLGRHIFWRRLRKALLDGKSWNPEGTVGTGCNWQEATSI
How it was run: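 Human PBMC from buffy coats, 1 × 10^6/mL in complete RPMI, 18 h at 37 °C, 5% CO2 with compound at 10 μM; IL-8 in supernatant by ELISA, normalized to reference hit set at 100. LPS 10 ng/mL positive control.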

[7] = molecular target: T1, Toll-like receptor 4 (Mus musculus); test: Activation of TLR4-mediated type 1 IFN release in C57BL/6 mouse BMDC cells after overnight incubation by luciferase reporter gene assay; format: cell-based
How it was run: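 Wild-type BMDC incubated overnight with graded concentrations (0.5% DMSO vehicle); 50 μL supernatant put on L929-ISRE luciferase reporter cells (5 × 10^4/well, DMEM-10) for 6 h; luciferase read, quantified against mouse IFN-β standard. Mean ± SEM of triplicates, two independent experiments.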

O=C(CSc1nc2c([nH]c3ccccc32)c(=O)n1-c1ccccc1)NC1CCCCC1
Activity [1]: 100% | Activity [2]: inactive | Activity [3]: 100% | Activity [4]: inactive | Activity [5]: Dose-dependent effect | Activity [6]: 100% | Activity [7]: Dose-dependent effect
